Assays:
[1] = Drug level in C57Bl6 mouse plasma at 10 mg/kg, po after 1 hr by HPLC analysis; type: ADME, organism-based; set-up: dose 10 mg/kg, route oral
[2] = Drug level in C57Bl6 mouse plasma at 10 mg/kg, po after 2 hrs by HPLC analysis; type: ADME, organism-based; set-up: dose 10 mg/kg, route oral
[3] = Partition coefficient, log P of the compound by reverse phase HPLC analysis; type: physicochemical; conditions: octanol/water
Procedure, shortened: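 log P estimated from reversed-phase HPLC retention times of each compound's ketone form.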

[4] = Metabolic stability in rat liver microsomes assessed as compound remaining after 30 mins by UV-reverse phase HPLC analysis; type: ADME, Microsome; conditions: read-out: Stability
[5] = Drug level in C57Bl6 mouse bile assessed as 3-(5-carboxypentanoyl)-1-(2-hydroxy-3-(4-octylphenoxy)propyl)-1H-indole-5-carboxylic acid at 100 mg/kg, po after 2 hrs by HPLC analysis; type: ADME, organism-based; set-up: dose 100 mg/kg, route oral; conditions: in vivo
[6] = Drug level in C57Bl6 mouse bile assessed as 3-(5-carboxypentanoyl)-1-(2-hydroxy-3-(4-octylphenoxy)propyl)-1H-indole-5-carboxylic acid at 100 mg/kg, po after 2 hrs by HPLC analysis in presence of Helix pomatia beta-glucuronidase HP2; type: ADME, organism-based; set-up: dose 100 mg/kg, route oral; conditions: in vivo
Procedure, shortened: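 C57Bl6 mice (n = 3) were gavaged once with 100 mg/kg suspended in 1% aqueous methylcellulose, and bile was taken at 2 h. Bile in PBS pH 5.5 was treated with Helix pomatia β-glucuronidase HP-2 at 60 °C for 1 h to cleave glucuronides. Acetonitrile was then added, samples were left 5 min, spun 2000g for 15 min, and analysed by reversed-phase HPLC-UV. Mean ± SD.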

Intestine [7] = assay: Drug level in C57Bl6 mouse intestine assessed as 3-(5-carboxypentanoyl)-1-(2-hydroxy-3-(4-octylphenoxy)propyl)-1H-indole-5-carboxylic acid per gut at 100 mg/kg, po after 2 hrs by HPLC analysis; type: ADME, organism-based; set-up: dose 100 mg/kg, route oral; conditions: in vivo
Procedure, shortened: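 Whole intestine removed 2 h after a single 100 mg/kg gavage (1% methylcellulose suspension) in C57Bl6 mice (n = 3). Tissue minced and homogenised in PBS pH 7.4 at 0 °C, then extracted with acetonitrile with repeated PBS/acetonitrile 1:1 washes, spun 2000g at 4 °C. Pooled extract made up to volume and analysed by reversed-phase HPLC-UV. Amount per gut, mean ± SD.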

[8] = Drug level in rat plasma at 100 mg/kg, po after 4 hrs by HPLC analysis; type: ADME, organism-based; set-up: dose 100 mg/kg, route oral
[9] = Drug level in C57Bl6 mouse plasma at 100 mg/kg, po after 1 hr by HPLC analysis; type: ADME, organism-based; set-up: dose 100 mg/kg, route oral
Procedure, shortened: (§1)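 Male/female unspecified C57Bl6 mice (n = 3) got a single 100 mg/kg oral gavage dose as a suspension in 1% aqueous methylcellulose (8 μL/g). Blood was drawn at 1 and 2 h and centrifuged at 3000g for 20 min. Plasma was mixed with pH 7.4 PBS and acetonitrile, left 5 min at room temperature and spun at 2000g for 15 min. Supernatant went to reversed-phase C18 HPLC-UV for parent and alcohol metabolite.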

[10] = Drug level in C57Bl6 mouse plasma at 100 mg/kg, po after 2 hrs by HPLC analysis; type: ADME, organism-based; set-up: dose 100 mg/kg, route oral; procedure, shortened: as §1
Plasma [11] = assay: Drug level in C57Bl6 mouse plasma assessed as 3-(5-carboxypentanoyl)-1-(2-hydroxy-3-(4-octylphenoxy)propyl)-1H-indole-5-carboxylic acid at 100 mg/kg, po after 1 hr by HPLC analysis; type: ADME, organism-based; set-up: dose 100 mg/kg, route oral; conditions: in vivo; procedure, shortened: as §1
Plasma [12] = assay: Drug level in C57Bl6 mouse plasma assessed as 3-(5-carboxypentanoyl)-1-(2-hydroxy-3-(4-octylphenoxy)propyl)-1H-indole-5-carboxylic acid at 100 mg/kg, po after 2 hrs by HPLC analysis; type: ADME, organism-based; set-up: dose 100 mg/kg, route oral; conditions: in vivo; procedure, shortened: as §1
[13] = Drug level in C57Bl6 mouse bile at 100 mg/kg, po after 2 hrs by HPLC analysis; type: ADME, organism-based; set-up: dose 100 mg/kg, route oral; conditions: read-out: Drug uptake
Procedure, shortened: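 Mice (C57Bl6, n = 3) were dosed orally by gavage at 100 mg/kg in 1% methylcellulose and killed 2 h later for bile collection. For direct measurement, bile was diluted in pH 7.4 PBS with equal acetonitrile. Alternatively, bile in pH 5.5 PBS was digested with Helix pomatia β-glucuronidase HP-2 at 60 °C for 1 h, then acetonitrile was added. Both were centrifuged at 2000g and analysed by reversed-phase HPLC-UV.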

[14] = Drug level in C57Bl6 mouse intestine assessed per gut at 100 mg/kg, po after 2 hrs by HPLC analysis; type: ADME, organism-based; set-up: dose 100 mg/kg, route oral; conditions: read-out: Drug uptake
Procedure, shortened: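 Whole intestines were taken from C57Bl6 mice (n = 3) 2 h after 100 mg/kg oral gavage in 1% methylcellulose. Each was minced, homogenized at 0 °C in pH 7.4 PBS and extracted with acetonitrile. Pellet washes with PBS/acetonitrile 1:1 were pooled, made up to volume, centrifuged and filtered. Parent and alcohol metabolite per whole gut were quantified by reversed-phase HPLC-UV.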

Intestine [15] = assay: Drug level in C57Bl6 mouse intestine assessed per gut at 100 mg/kg, po after 2 hrs by HPLC analysis in presence of Helix pomatia beta-glucuronidase HP2; type: ADME, organism-based; set-up: dose 100 mg/kg, route oral; conditions: in vivo
Intestine [16] = assay: Drug level in C57Bl6 mouse intestine assessed as 3-(5-Carboxypentanoyl)-1-[2-hydroxy-3-(4-octylphenoxy)propyl]indole-5-carboxylic acid level assessed per gut at 100 mg/kg, po after 2 hrs by HPLC analysis in presence of Helix pomatia beta-glucuronidase HP2; type: ADME, organism-based; set-up: dose 100 mg/kg, route oral; conditions: in vivo

COc1ccc2c(c1)c(CC(=O)O)c(C)n2C(=O)c1ccc(Cl)cc1 [INDOMETHACIN]
concentration at 1 h [1]: 42000 ng/mL
concentration at 2 h [2]: 34000 ng/mL

CCCCCCCCc1ccc(OCC(=O)Cn2cc(C(=O)CCC)c3cc(C(=O)O)ccc32)cc1
logP [3]: 6.7

CCCCCCCCc1ccc(OCC(=O)Cn2cc(C(=O)c3ccc(C(=O)O)cc3)c3cc(C(=O)O)ccc32)cc1
remaining at 0.5 h [4]: 87%
logP [3]: 5.6

CCCCCCCCc1ccc(OCC(=O)Cn2cc(C(=O)CCCCC)c3cc(C(=O)O)ccc32)cc1
logP [3]: > 7

CCCCCCCCc1ccc(OCC(=O)Cn2cc(CC)c3cc(C(=O)O)ccc32)cc1
remaining at 0.5 h [4]: 84%
logP [3]: > 7

CCCCCCCCc1ccc(OCC(O)Cn2cc(C(=O)CCCCC(=O)O)c3cc(C(=O)O)ccc32)cc1 (centres undefined)
Drug uptake [5]: < 1 µg/mL
Drug uptake [6]: 33 µg/mL
Drug uptake (Intestine [7]): 14 µg/mL

O=C(O)CCCCC(=O)c1cn(CC(=O)COc2ccc(Oc3ccccc3)cc2)c2ccc(C(=O)O)cc12
remaining at 0.5 h [4]: 24%
logP [3]: 2.1

CCCCCCCCc1ccc(OCC(=O)Cn2cc(CCCCCC)c3cc(C(=O)O)ccc32)cc1
remaining at 0.5 h [4]: 94%
logP [3]: > 7

CCCCCCCCCCCC(=O)c1c(C(=O)O)n(CCOc2ccc(CC(=O)O)cc2)c2ccccc12
concentration at 4 h [8]: 100000 ng/mL

CCCCCCCCc1ccc(OCC(=O)Cn2cc(C(=O)c3cccc(C(=O)O)c3)c3cc(C(=O)O)ccc32)cc1
remaining at 0.5 h [4]: 87%
logP [3]: 5.7

CCCCCCCCc1ccc(OCC(=O)Cn2cc(C(=O)C(C)(C)C)c3cc(C(=O)O)ccc32)cc1
remaining at 0.5 h [4]: 93%
logP [3]: > 7

CCCCCCCCc1ccc(OCC(=O)Cn2cc(C(=O)CCCCC(=O)O)c3cc(C(=O)O)ccc32)cc1
logP [3]: 5.3
concentration at 1 h [9]: < 200 ng/mL
concentration at 2 h [10]: < 200 ng/mL
Cp (Plasma [11]): < 100 ng/mL
Cp (Plasma [12]): < 100 ng/mL
concentration at 2 h [13]: 6000 ng/mL
concentration at 2 h [14]: 870000 ng/mL

CCCCCCCCc1ccc(OCC(=O)Cn2cc(C(=O)C(F)(F)F)c3cc(C(=O)O)ccc32)cc1
remaining at 0.5 h [4]: 87%
logP [3]: > 7

CCCCCCCCc1ccc(OCC(=O)Cn2cc(C(=O)CCCC(=O)O)c3cc(C(=O)O)ccc32)cc1
remaining at 0.5 h [4]: 95%
logP [3]: 5.2

CCCCCCCCc1ccc(OCC(=O)Cn2cc(C(=O)CCC(=O)O)c3cc(C(=O)O)ccc32)cc1
logP [3]: 5.1

CCCCCCCCc1ccc(OCC(=O)Cn2cc(C(=O)c3ccccc3)c3cc(C(=O)O)ccc32)cc1
remaining at 0.5 h [4]: 95%
logP [3]: 6.9

CCCCCCCCc1ccc(OCC(=O)Cn2cc(-c3nc(C)no3)c3cc(C(=O)O)ccc32)cc1
remaining at 0.5 h [4]: 81%
logP [3]: 6.3

CC(C)C(=O)c1cn(CC(=O)COc2ccc(Oc3ccccc3)cc2)c2ccc(C(=O)O)cc12
concentration at 1 h [9]: < 5000 ng/mL
concentration at 2 h [10]: < 1000 ng/mL
Drug uptake (Intestine [15]): 404 µg
Drug uptake (Intestine [16]): 875 µg

Cc1noc(-c2cn(CC(=O)COc3ccc(Oc4ccccc4)cc3)c3ccc(C(=O)O)cc23)n1
remaining at 0.5 h [4]: 8%
logP [3]: 3.1

CCCCCCCCc1ccc(OCC(=O)Cn2cc(CCCC)c3cc(C(=O)O)ccc32)cc1
remaining at 0.5 h [4]: 82%
logP [3]: > 7
